Test results: ChEMBL document CHEMBL2150901, “Synthesis and biological activity of tricyclic cycloalkylimidazo-, pyrimido- and diazepinopurinediones” (Eur J Med Chem, 2011)
Calls of active or inactive are those of the source. The rule behind the calls is not given here.

What was measured:
Adenosine receptor A3 = molecular target: T1, Adenosine receptor A3 (Homo sapiens, UniProt P0DMS8); experiment: Displacement of [3H]PSB-11 from human recombinant adenosine A3 receptor expressed in CHO cells; type: cell-based
T1 sequence (P0DMS8 whole entry): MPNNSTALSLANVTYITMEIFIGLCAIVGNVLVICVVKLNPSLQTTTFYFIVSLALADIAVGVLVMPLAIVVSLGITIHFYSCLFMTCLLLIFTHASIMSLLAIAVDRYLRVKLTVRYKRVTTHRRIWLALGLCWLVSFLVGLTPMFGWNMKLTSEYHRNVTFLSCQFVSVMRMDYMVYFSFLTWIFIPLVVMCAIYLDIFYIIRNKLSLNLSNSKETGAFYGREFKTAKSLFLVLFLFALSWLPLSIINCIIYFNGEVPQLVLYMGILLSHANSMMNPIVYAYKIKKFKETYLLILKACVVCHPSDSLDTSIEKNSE

Mus musculus [1] = experiment: Neurotoxicity in F1 albino mouse assessed as minimal motor impairment at 300 mg/kg, ip after 1 hr by rotorod test; type: toxicity, organism-based; parameters: dose 300 mg/kg, route intraperitoneal; conditions: in vivo
Summary of the method: (§1)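 Male albino F-1 mice (18–25 g), groups of 1–5 (rotorod 2–8). Compound given ip as a suspension in 0.5% methylcellulose at 30, 100 and 300 mg/kg. Seizures by maximal electroshock or subcutaneous pentylenetetrazole; neurotoxicity by rotorod. Read at 0.5 and 4 h, with some at 0.25, 1 and 2 h. Value is the minimum active dose, with protected (or toxic)/tested animals.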

Mus musculus [2] = experiment: Anticonvulsant activity in F1 albino mouse assessed as protection against maximal electroshock-induced seizures at 300 mg/kg, ip after 0.25 hrs; type: functional, organism-based; parameters: dose 300 mg/kg; summary of the method: as §1
Adenosine receptor A2b = molecular target: T2, Adenosine receptor A2b (Homo sapiens, UniProt P29275); experiment: Displacement of [3H]PSB-603 from human recombinant adenosine A2B receptor expressed in CHO cells; type: cell-based
T2 sequence (P29275 whole entry): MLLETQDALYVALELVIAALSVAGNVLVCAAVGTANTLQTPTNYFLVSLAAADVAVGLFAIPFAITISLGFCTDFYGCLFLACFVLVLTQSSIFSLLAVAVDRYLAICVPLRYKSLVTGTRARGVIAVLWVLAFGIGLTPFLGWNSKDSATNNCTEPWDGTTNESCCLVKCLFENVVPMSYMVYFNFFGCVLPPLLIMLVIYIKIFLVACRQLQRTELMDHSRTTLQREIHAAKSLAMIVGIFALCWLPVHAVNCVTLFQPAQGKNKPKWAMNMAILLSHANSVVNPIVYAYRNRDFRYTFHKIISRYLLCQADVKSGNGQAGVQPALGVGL
Summary of the method: (§2)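 CHO cell membranes expressing the human receptor. Radioligands: A1 [3H]CCPA; A2B [3H]ZM241385 or [3H]PSB-603; A3 [3H]PSB-11. […] Potent compounds run at 6–7 concentrations spanning 3 orders of magnitude; Ki ± SEM.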

Mus musculus [3] = experiment: Anticonvulsant activity in F1 albino mouse assessed as protection against subcutaneous pentylenetetrazole-induced seizures at 300 mg/kg, ip after 1 hr; type: functional, organism-based; parameters: dose 300 mg/kg; summary of the method: as §1
Adenosine receptor A2a [4] = molecular target: T3, Adenosine receptor A2a (Homo sapiens, UniProt P29274); experiment: Displacement of [3H]MSX-2 from human recombinant adenosine A2A receptor expressed in CHO cells; type: cell-based
[5] = molecular target: Adenosine receptor A2a (Rattus norvegicus) (UniProt P30543); conditions: Brain, Membrane, 25 uM
[6] = molecular target: T4, Adenosine receptor A2b (Homo sapiens) (UniProt P29275); experiment: Displacement of [3H]PSB-603 from human recombinant adenosine A2B receptor expressed in CHO cells at 10 uM; type: cell-based; summary of the method: as §2
T4 sequence (whole entry): T2 sequence (P29275 whole entry)

Adenosine receptor A1 [7] = molecular target: T5, Adenosine receptor A1 (Homo sapiens, UniProt P30542); experiment: Displacement of [3H]CCPA from human recombinant adenosine A1 receptor expressed in CHO cells; type: cell-based
T5 sequence (P30542 whole entry): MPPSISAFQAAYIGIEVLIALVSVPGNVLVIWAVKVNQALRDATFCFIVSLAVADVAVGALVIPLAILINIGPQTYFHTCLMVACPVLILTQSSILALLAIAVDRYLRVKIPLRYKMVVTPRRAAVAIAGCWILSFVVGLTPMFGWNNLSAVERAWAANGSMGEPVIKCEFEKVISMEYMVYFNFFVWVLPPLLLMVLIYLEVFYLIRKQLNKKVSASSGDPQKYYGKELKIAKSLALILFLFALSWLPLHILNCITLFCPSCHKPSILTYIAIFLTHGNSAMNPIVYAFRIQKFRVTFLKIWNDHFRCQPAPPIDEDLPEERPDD

[8] = molecular target: T6, Adenosine receptor A1 (Homo sapiens) (UniProt P30542); experiment: Displacement of [3H]CCPA from human recombinant adenosine A1 receptor expressed in CHO cells at 10 uM; type: cell-based; summary of the method: as §2
T6 sequence (whole entry): T5 sequence (P30542 whole entry)

Mus musculus [9] = experiment: Anticonvulsant activity in F1 albino mouse assessed as protection against subcutaneous pentylenetetrazole-induced seizures at 300 mg/kg, ip after 0.5 hrs; type: functional, organism-based; parameters: dose 300 mg/kg; summary of the method: as §1
Mus musculus [10] = experiment: Anticonvulsant activity in F1 albino mouse assessed as protection against maximal electroshock-induced seizures at 300 mg/kg, ip after 4 hrs; type: functional, organism-based; parameters: dose 300 mg/kg; summary of the method: as §1
Mus musculus [11] = experiment: Neurotoxicity in F1 albino mouse assessed as minimal motor impairment at 300 mg/kg, ip after 4 hrs by rotorod test; type: toxicity, organism-based; parameters: dose 300 mg/kg, route intraperitoneal; conditions: in vivo; summary of the method: as §1
Mus musculus [12] = experiment: Anticonvulsant activity in F1 albino mouse assessed as protection against subcutaneous pentylenetetrazole-induced seizures at 300 mg/kg, ip after 4 hrs; type: functional, organism-based; parameters: dose 300 mg/kg; summary of the method: as §1
[13] = molecular target: T7, Adenosine receptor A1 (Rattus norvegicus) (UniProt P25099); experiment: Displacement of [3H]CCPA from adenosine A1 receptor in rat brain cortical membrane at 25 uM; type: cell membranes
T7 sequence (whole entry): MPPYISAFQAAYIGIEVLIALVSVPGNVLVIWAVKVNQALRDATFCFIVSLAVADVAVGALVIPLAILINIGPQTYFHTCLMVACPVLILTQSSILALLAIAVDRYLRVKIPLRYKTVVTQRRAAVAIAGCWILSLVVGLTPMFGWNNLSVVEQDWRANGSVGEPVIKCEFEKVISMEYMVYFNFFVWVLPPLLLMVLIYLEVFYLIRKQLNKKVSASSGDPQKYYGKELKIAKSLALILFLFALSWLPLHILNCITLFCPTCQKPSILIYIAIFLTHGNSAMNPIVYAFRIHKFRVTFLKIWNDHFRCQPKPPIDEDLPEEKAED

Mus musculus [14] = experiment: Anticonvulsant activity in F1 albino mouse assessed as protection against maximal electroshock-induced seizures at 300 mg/kg, ip after 1 hr; type: functional, organism-based; parameters: dose 300 mg/kg; summary of the method: as §1
Adenosine receptor A2a [15] = molecular target: T3, Adenosine receptor A2a; conditions: CHO, 10 uM
Mus musculus [16] = experiment: Neurotoxicity in F1 albino mouse assessed as minimal motor impairment at 300 mg/kg, ip after 0.25 hrs by rotorod test; type: toxicity, organism-based; parameters: dose 300 mg/kg, route intraperitoneal; conditions: in vivo; summary of the method: as §1
Mus musculus [17] = experiment: Neurotoxicity in F1 albino mouse assessed as minimal motor impairment at 300 mg/kg, ip after 0.5 hrs by rotorod test; type: toxicity, organism-based; parameters: dose 300 mg/kg, route intraperitoneal; conditions: in vivo; summary of the method: as §1
Adenosine receptor A2a [18] = molecular target: Adenosine receptor A2a (Rattus norvegicus, UniProt P30543); experiment: Displacement of [3H]MSX-2 from adenosine A2A receptor in rat brain striatal membrane; type: cell membranes
Adenosine receptor A1 [19] = molecular target: T8, Adenosine receptor A1 (Rattus norvegicus, UniProt P25099); experiment: Displacement of [3H]CCPA from adenosine A1 receptor in rat brain cortical membrane; type: cell membranes
T8 sequence (P25099 whole entry): T7 sequence (whole entry)

Rattus norvegicus = organism: Rattus norvegicus; experiment: Selectivity ratio of Ki for adenosine A1 receptor in rat brain cortical membrane to Ki for adenosine A2A receptor in rat brain striatal membrane; type: cell membranes
Summary of the method: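 Ki ratios from radioligand competition binding. Rat A1 used brain cortical membranes and rat A2A used brain striatal membranes. Human A1 and A2A used membranes of CHO cells expressing the receptors. A1 radioligand [³H]CCPA; A2A radioligand [³H]MSX-2. Potent compounds were tested at 6–7 concentrations spanning 3 orders of magnitude.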

Mus musculus [20] = experiment: Anticonvulsant activity in F1 albino mouse assessed as protection against maximal electroshock-induced seizures at 300 mg/kg, ip after 0.5 hrs; type: functional, organism-based; parameters: dose 300 mg/kg; summary of the method: as §1
Mus musculus [21] = experiment: Anticonvulsant activity in F1 albino mouse assessed as protection against subcutaneous pentylenetetrazole-induced seizures at 300 mg/kg, ip after 0.25 hrs; type: functional, organism-based; parameters: dose 300 mg/kg; summary of the method: as §1
[22] = molecular target: T4, Adenosine receptor A2b (Homo sapiens); conditions: CHO, 10 uM
Mus musculus [23] = experiment: Neurotoxicity in F1 albino mouse assessed as minimal motor impairment at 100 mg/kg, ip after 0.5 hrs by rotorod test; type: toxicity, organism-based; parameters: dose 100 mg/kg, route intraperitoneal; conditions: in vivo; summary of the method: as §1
Mus musculus [24] = experiment: Toxicity in F1 albino mouse assessed as myoclonic jerks at 300 mg/kg, ip after 0.5 hrs; type: organism-based; parameters: dose 300 mg/kg, route intraperitoneal; conditions: in vivo
Summary of the method: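 Male albino F-1 mice (18–25 g) were dosed i.p. with a suspension in 0.5% methylcellulose in water at 30, 100 and 300 mg/kg. Screening used MES, subcutaneous pentylenetetrazole (ScMet) and rotorod tests, with 1–5 mice per seizure test.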

T3 sequence (P29274 whole entry): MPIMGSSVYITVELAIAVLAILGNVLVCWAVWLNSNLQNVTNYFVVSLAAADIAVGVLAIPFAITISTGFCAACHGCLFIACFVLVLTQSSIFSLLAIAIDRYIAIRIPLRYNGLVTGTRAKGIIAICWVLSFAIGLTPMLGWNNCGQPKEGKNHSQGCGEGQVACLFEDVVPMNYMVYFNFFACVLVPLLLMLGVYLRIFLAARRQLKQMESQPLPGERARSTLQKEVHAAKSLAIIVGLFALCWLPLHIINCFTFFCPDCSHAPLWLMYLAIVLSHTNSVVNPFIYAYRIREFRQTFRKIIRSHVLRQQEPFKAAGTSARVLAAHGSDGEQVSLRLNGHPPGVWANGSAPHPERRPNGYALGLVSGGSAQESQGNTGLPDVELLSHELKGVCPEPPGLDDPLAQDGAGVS
Chain of Adenosine receptor A2a (Rattus norvegicus, UniProt P30543) (P30543 whole entry): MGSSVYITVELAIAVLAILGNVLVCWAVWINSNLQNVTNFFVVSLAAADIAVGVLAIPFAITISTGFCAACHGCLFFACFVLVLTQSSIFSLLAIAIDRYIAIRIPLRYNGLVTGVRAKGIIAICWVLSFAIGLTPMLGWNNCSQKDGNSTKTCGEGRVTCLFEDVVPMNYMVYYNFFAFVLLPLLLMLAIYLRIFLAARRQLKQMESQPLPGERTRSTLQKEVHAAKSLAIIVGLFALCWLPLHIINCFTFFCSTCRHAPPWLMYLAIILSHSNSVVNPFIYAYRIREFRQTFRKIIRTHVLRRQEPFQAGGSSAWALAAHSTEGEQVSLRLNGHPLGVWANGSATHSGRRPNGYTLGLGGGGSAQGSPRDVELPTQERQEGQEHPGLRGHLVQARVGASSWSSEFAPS
Chain of Adenosine receptor A2a (Rattus norvegicus) (P30543 whole entry): as above

SMILES	Ki (Adenosine receptor A3)	Activity (Mus musculus [1])	Activity (Mus musculus [2])	Ki (Adenosine receptor A2b)	Activity (Mus musculus [3])	Ki (Adenosine receptor A2a [4])	inhibition [6]	Ki (Adenosine receptor A1 [7])	inhibition [8]	Activity (Mus musculus [9])	Activity (Mus musculus [10])	Activity (Mus musculus [11])	Activity (Mus musculus [12])	inhibition [13]	Activity (Mus musculus [14])	Activity (Mus musculus [16])	Ki (Adenosine receptor A2a [18])	Ki (Adenosine receptor A1 [19])	Ratio Ki (Rattus norvegicus)	Activity (Mus musculus [20])	further results
Cn1c(=O)c2c(nc3n2CCCN3C23CC4CC(CC(C4)C2)C3)n(C)c1=O	1.29 µM	Non-toxic	inactive	> 10 µM	inactive	> 10 µM	0%	> 10 µM	15%	inactive	inactive	Non-toxic	inactive	7%	inactive	Non-toxic	> 10 µM	> 10 µM	1	inactive	inhibition [5]: 13%; inhibition (Adenosine receptor A2a [15]): 0%; Activity (Mus musculus [17]): Non-toxic; Activity (Mus musculus [21]): inactive
CCn1c(=O)c2c(nc(/C=C/c3ccc(OC)c(OC)c3)n2C)n(CC)c1=O [ISTRADEFYLLINE]	4.47 µM							2.07 µM													inhibition [22]: 47%
Cn1c(=O)c2c(nc3n2CCCCN3C2CCCCCCC2)n(C)c1=O	1.67 µM	Non-toxic	inactive	> 10 µM	inactive	2.4 µM	0%	> 10 µM	29%	inactive	inactive	Non-toxic	inactive	16%	inactive	Non-toxic	6.86 µM	> 10 µM	> 1	inactive	Activity (Mus musculus [23]): Non-toxic; Activity (Mus musculus [24]): Toxic; Activity (Mus musculus [21]): inactive
